TAAR1 agonist – human TAAR1 agonists, primary screen, Fluo-8 calcium fluorescence, CHO RD-HGA16 cells | activation, % at 3 µM | Trace amine-associated receptor 1 (Homo sapiens), Q96RJ0 | AID 624467, 2012 | 360,000 tested, 0.99% active | vehicle wells 0%, saturating PEA agonist 100%;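 active means activation above the mean activation of all test compounds in the run plus 3 SD, cut at about 38% in these data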
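test system = CHO RD-HGA16 cells carrying human TAAR1 plus Gα16 | schedule = 17-24 h seeding, 75 min 37 °C dye, 30 min RT | compound dosing = 3 µM single concentration | control set = DMSO and PEA EC100 | replicates = n 1 | signal = Fluo-8 fluorescence, 5 s baseline then 140 s kinetic read | measure = percent activation vs PEA EC100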
TAAR1 antagonist – human TAAR1 antagonists, primary screen, Fluo-8 calcium fluorescence, CHO RD-HGA16 cells | Trace amine-associated receptor 1 (Homo sapiens), Q96RJ0 | antagonist | inhibition, % at 3 µM | 360,000 tested, 1.5% active | AID 624466, 2012;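 active means inhibition above a per-plate cutoff, the mean inhibition of test compounds on that plate plus 3 SD, cut at about 49% in these data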;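 further: 0% = DMSO plus EC80 beta-PEA response and 100% = DMSO alone without agonist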
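Assay system: CHO-derived RD-HGA16 cells stably expressing human TAAR1 plus Gα16. Timing: 140 s kinetic read after compound, 140 s after agonist. Technique: kinetic Fluo-8 calcium fluorescence measurement. Measure: % inhibition of agonist calcium response.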
OX1R antag-1 – OX1R (HCRTR1) antagonists, primary screen, fluorescence, CHO/OX1R cells, Fluo-8 calcium, orexin A; Orexin/Hypocretin receptor type 1 (Homo sapiens), O43613; Fluo-8 calcium fluorescence; inhibition, % at 5 µM; 330,000 tested, 0.43% active;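 active means inhibition above its plate's threshold, mean inhibition of all tested compounds on the plate plus 3 SD, cut at about 37% in these data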;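 further: 0% = orexin A challenge wells and 100% = SB-334867-A antagonist wells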
Target sequence (O43613 whole entry, looked up): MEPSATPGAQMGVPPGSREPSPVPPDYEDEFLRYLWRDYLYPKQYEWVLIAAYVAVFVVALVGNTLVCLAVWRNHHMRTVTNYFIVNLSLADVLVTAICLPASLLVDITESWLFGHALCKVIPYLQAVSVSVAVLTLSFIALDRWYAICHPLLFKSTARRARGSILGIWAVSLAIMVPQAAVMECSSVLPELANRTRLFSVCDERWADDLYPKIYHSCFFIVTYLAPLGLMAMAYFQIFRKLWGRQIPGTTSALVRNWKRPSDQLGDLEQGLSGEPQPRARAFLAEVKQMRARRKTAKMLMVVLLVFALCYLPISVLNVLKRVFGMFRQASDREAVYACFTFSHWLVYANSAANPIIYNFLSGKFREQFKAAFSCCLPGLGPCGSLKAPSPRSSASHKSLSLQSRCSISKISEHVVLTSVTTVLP
GPR7 antagonist – GPR7 receptor antagonists, primary screen, cell-based, fluorescence, single concentration; Neuropeptides B/W receptor type 1 (Homo sapiens), P48145; GPR7-expressing cells, fluorescence antagonist assay; inhibition, % at 4.4 µM; 290,000 tested, 1.1% active; AID 1861, 2009; in the data active means inhibition above about 16%, passing the limit was not always enough;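 further: cells stimulated with the agonist NPW; 0% = agonist with vehicle and 100% = vehicle without agonist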
CHO parental Ca – ATP-evoked calcium signal inhibitors, parental CHO, primary screen, counter-screen for OX1R antagonist project, cell-based, fluorescence, Fluo-8 calcium dye; parental CHO-K1, ATP-induced calcium, Fluo-8 fluorescence; inhibition, % at 5.6 µM; 330,000 tested, 0.63% active; AID 463079, 2010;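 active means inhibition above that plate's mean sample inhibition plus 3 SD, cut at about 26% in these data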;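 further: 0% = ATP-challenged DMSO wells and 100% = DMSO wells without ATP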
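Test system: parental CHO cells; detection: calcium-sensitive Fluo-8 fluorescence; evaluation: percent inhibition of calcium signal; also added: ATP as calcium-mobilizing challenge; repeats: one well per compound; control set: ATP-challenged DMSO wells low, unchallenged DMSO wells high; compound: single nominal dose of 5.6 µM per compound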
OX1R antag-2 – antagonists of human orexin 1 receptor (OX1R) | inhibition, % at 6.6 µM | Orexin/Hypocretin receptor type 1 (Homo sapiens), O43613 | OX1R-expressing cells, FRET antagonist read-out | AID 485270, 2010 | 330,000 tested, 1.8% active; in the data active means inhibition mostly above about 38%, no sharp cut-off; inactive means mostly below about 40%;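 further: 0% = agonist challenge alone and 100% = reference antagonist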
OX1R Ca confirm – OX1R (HCRTR1) antagonists, confirmation, fluorescence, CHO/OX1R cells, Fluo-8 calcium, orexin A; shares compounds with OX1R antag-1; orexin A calcium Fluo-8 fluorescence; AID 492963, 2010; 1,100 tested, 38% active; inhibition, % at 5 µM; in the data active means inhibition above about 29%;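 further: 0% = agonist challenge alone and 100% = reference antagonist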
CHO Ca counter – ATP-evoked calcium inhibition in parental CHO, counter-screen for OX1R antagonist project, cell-based, fluorescence, CHO-K1, triplicate; AID 492965, 2010; shares compounds with OX1R antag-1; 1,100 tested, 9.3% active; ATP-induced calcium, Fluo-8 fluorescence; inhibition, % at 5.6 µM;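 active means inhibition above a per-plate limit, the mean inhibition of that plate's test compounds plus 3 SD, cut at about 25% in these data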;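 further: 0% = ATP challenge with DMSO and 100% = DMSO without ATP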
Active calls of the source: *; · = no result shown. Only some compounds are listed: those with a hit (about 4.5% of all), similar ones and a draw of the others.

SMILES	TAAR1 agonist	TAAR1 antagonist	OX1R antag-1	GPR7 antagonist	CHO parental Ca	OX1R antag-2	OX1R Ca confirm	CHO Ca counter
COc1cccc(-c2sc3ccc(OC)cc3c2-c2ccc(OCCN(C)C)cc2)c1	37.2	51.0*	59.4*	·	22.6	7.1	37.0*	4.0
Cc1ccc(/C=C2\Sc3ccccc3C2=O)s1	1.0	0.2	29.8	7.0	-21.8	12.9	33.6*	-1.3
Cc1csc(=O)n1CC(=O)OCC(=O)NNC(=O)c1ccccc1	1.1	-17.0	0.1	-3.5	7.3	7.7	·	·
CCOc1ccccc1NC(=O)CN(c1nccs1)S(=O)(=O)c1ccc(N)cc1	2.4	5.0	27.8	-1.2	-18.5	72.5	29.6*	-14.7
CC(C)OC(=O)NCCOC(=O)Nc1ccc(Cl)cc1	7.7	16.0	28.9	-0.6	5.9	4.2	10.8	9.1
CCCCn1c(N)c(N(CCOC)C(=O)CSCc2ccccc2C)c(=O)[nH]c1=O	1.8	-6.4	-9.6	·	-6.5	16.3	·	·
COc1ccc(NC(=O)C2CCCN2C(=O)OC(C)(C)C)cc1 (stereo unspecified)	1.5	-7.6	-14.2	3.8	-22.6	8.6	·	·
O=C(Cn1cnc2ccccc2c1=O)Nc1ccc2c(c1)OCCO2	5.3	10.8	1.3	-8.4	-2.7	10.1	·	·
CCOC(=O)Cn1c(N2CCOCC2)nc2c1c(=O)[nH]c(=O)n2C	2.1	-32.0	-13.7	6.3	-6.1	6.3	·	·
Oc1c(Cl)cc(Cl)cc1CNc1nc2ccccc2[nH]1	4.7	16.2	22.0	-9.1	27.5	16.2	·	·
O=C(Nc1ccccc1Cl)c1ccc2c(=O)n3c(nc2c1)CCC3	13.9	-2.8	-12.5	·	2.7	5.1	·	·
COC(=O)[C@]12C[C@H](CC(=O)N3CCCC3)C(=O)N(Cc3ccccc3)C1=C[C@H](C1CCCC1)O[C@@H]2C	-2.0	4.4	·	·	·	·	·	·
CCCS(=O)(=O)N1CCN(CCN2C(=O)c3cccc4cccc(c34)C2=O)CC1	0.4	18.2	-29.5	-4.9	-17.4	11.5	·	·
Cc1csc(=O)n1CCC(=O)OCC(=O)c1c(N)n(CC(C)C)c(=O)n(C)c1=O	7.8	8.1	-12.2	·	-10.6	12.2	·	·
CCC(C)NS(=O)(=O)c1ccc(S(=O)(=O)N(CC(=O)Nc2ccccc2)Cc2ccco2)cc1 (stereo unspecified)	14.2	21.8	49.0*	-3.1	-1.1	3.8	0.5	-5.2
Cc1cc(NC(=O)CCCSc2nc(-c3ccco3)cc(C(F)(F)F)n2)no1	4.7	-5.1	-20.8	-8.2	-13.4	14.3	·	·
C=CCn1c(O)c(N=NC(=O)CNC(=O)c2cccs2)c2ccccc21	1.2	9.1	-12.6	-13.5	-11.4	40.0	·	·
Cc1c(C(=O)Nc2ccc3nc(N4CCOCC4)sc3c2)oc2ccccc12	17.7	33.3	-11.1	·	-21.1	25.6	·	·
Cn1c(CSc2ncccn2)nnc1SCC(=O)N1CCCc2ccccc21	5.2	13.3	31.9	6.9	-12.7	7.6	-2.3	-4.2
CC1=C(CC(=O)NCC(=O)NCC(=O)O)c2cc(F)ccc2/C1=C/c1ccc(S(C)=O)cc1 (stereo unspecified)	0.4	3.6	·	-9.1	·	·	·	·
